Calls of active or inactive are those of the source. No cut-off for these calls is given here.
How the values were obtained:
[1] = target: T1, Adenosine receptor A1 (Homo sapiens) (UniProt P30542)
T1 sequence (whole entry): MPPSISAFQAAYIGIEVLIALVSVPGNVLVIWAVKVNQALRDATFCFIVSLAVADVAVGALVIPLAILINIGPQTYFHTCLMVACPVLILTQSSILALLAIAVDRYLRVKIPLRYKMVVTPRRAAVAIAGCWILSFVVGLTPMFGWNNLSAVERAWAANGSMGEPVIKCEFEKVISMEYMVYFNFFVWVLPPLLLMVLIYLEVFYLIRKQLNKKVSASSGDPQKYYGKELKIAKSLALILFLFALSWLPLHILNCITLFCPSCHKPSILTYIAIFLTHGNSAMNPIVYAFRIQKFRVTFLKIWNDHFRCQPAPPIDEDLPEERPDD

[2] = target: T2, Adenosine receptor A2b (Homo sapiens) (UniProt P29275); test: Binding affinity to human Adenosine A2B receptor expressed in yeast cells coexpressed with GPA1/Galphas; assay type: cell-based
T2 sequence (whole entry): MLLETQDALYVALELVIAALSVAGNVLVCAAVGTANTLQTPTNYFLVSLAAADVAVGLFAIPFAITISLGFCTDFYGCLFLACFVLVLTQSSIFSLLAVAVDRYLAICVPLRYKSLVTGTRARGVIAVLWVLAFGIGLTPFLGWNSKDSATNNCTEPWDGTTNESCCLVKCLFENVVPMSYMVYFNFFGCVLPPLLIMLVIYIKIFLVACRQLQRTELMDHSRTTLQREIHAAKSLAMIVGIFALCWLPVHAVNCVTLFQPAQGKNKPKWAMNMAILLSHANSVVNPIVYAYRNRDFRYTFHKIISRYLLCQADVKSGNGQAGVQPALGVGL
Procedure, shortened: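 pKA is derived by non-linear regression of the operational model of agonism applied to 16 h yeast FUS1-lacZ concentration-response data, with A2BR coupled to the GPA1/Gαs chimera.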

[3] = target: T1, Adenosine receptor A1 (Homo sapiens); test: Agonist activity at human Adenosine A1 receptor expressed in yeast cells coexpressed with chimeric GPA1/Galphai1 at 100 uM after 16 hrs by beta galactosidase reporter gene assay; assay type: cell-based
Procedure, shortened: (§1)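 Human receptor expressed from GAPDH promoter (p426-GPD) in Δfar1 FUS1-lacZ yeast with Gpa1p(1-467) carrying the 5 C-terminal Gα residues. Cells are grown overnight in SD-URA at 30°C, diluted 1:10 and grown 8 h. They are set to OD600 0.02 and given compound at 1% v/v DMSO for 16 h at 30°C. A2A strain is grown in SD-URA-HIS, with 5 mM 3-amino-triazole in treatment media. Read-out: ONPG, (OD430−OD620)/OD620.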

[4] = target: T2, Adenosine receptor A2b (Homo sapiens); test: Agonist activity at human Adenosine A2B receptor expressed in yeast cells coexpressed with chimeric GPA1/Galphas at 100 µM after 16 hrs by beta-galactosidase reporter gene assay; assay type: cell-based
Procedure, shortened: (§2)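 Yeast (Δfar1, FUS1-lacZ) express A2BR from the GAPDH promoter alongside Gpa1p/Gαs chimera. The OD600 is 0.02 and compound is added in 1% v/v DMSO for 16 h at 30°C. β-Galactosidase is read with ONPG at OD430, normalised as (OD430−OD620)/OD620. […] Three-parameter logistic fit gives EC50 and Emax. Data are from 5-8 independent experiments.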

[5] = target: T1, Adenosine receptor A1 (Homo sapiens); remark: listed apart in the source
[6] = target: T3, Adenosine receptor A1 (Homo sapiens, UniProt P30542); test: Agonist activity at human Adenosine A1 receptor expressed in yeast cells coexpressed with chimeric GPA1/Galphai1 after 16 hrs by beta galactosidase reporter gene assay; assay type: cell-based
T3 sequence (P30542 whole entry): T1 sequence (whole entry)

[7] = target: T2, Adenosine receptor A2b (Homo sapiens); test: Agonist activity at human Adenosine A2B receptor expressed in yeast cells coexpressed with chimeric GPA1/Galphas after 16 hrs by beta-galactosidase reporter gene assay relative to NECA; assay type: cell-based
Procedure, shortened: as §2

[8] = target: T4, Adenosine receptor A2a (Homo sapiens, UniProt P29274); test: Agonist activity at human Adenosine A2A receptor expressed in yeast cells coexpressed with chimeric GPA1/Galphas after 16 hrs by beta-galactosidase reporter gene assay; assay type: cell-based
[9] = target: T3, Adenosine receptor A1; test: Agonist activity at human Adenosine A1 receptor transfected in CHO-K1 cells assessed as inhibition of forskolin-stimulated cAMP production after 30 mins by multimode microplate reader analysis; assay type: functional, cell-based
[10] = target: T5, Adenosine receptor A3 (Homo sapiens) (UniProt P0DMS8); test: Agonist activity at human Adenosine A3 receptor transfected in CHO-K1 cells assessed as inhibition of forskolin-stimulated cAMP production after 30 mins by multimode microplate reader analysis relative to total forskolin; assay type: functional, cell-based; parameters: concentration or dose not given beside the values
T5 sequence (whole entry): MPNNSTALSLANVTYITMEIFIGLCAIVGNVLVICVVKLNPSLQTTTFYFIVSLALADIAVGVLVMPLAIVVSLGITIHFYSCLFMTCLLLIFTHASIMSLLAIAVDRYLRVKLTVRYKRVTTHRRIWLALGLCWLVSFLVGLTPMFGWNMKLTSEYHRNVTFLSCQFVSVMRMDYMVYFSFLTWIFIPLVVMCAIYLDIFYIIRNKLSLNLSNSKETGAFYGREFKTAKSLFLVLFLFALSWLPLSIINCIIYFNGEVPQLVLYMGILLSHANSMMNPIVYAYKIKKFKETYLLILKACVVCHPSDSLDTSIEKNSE
Procedure, shortened: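 CHO-K1 cells are transiently transfected with receptor (2 µg DNA, FuGene 6) and harvested at 48 h. Cells are resuspended in PBS with 0.1% BSA and 25 µM rolipram, at 2500 cells/well. They are co-incubated with 10 µM forskolin and ligand (10 pM to 1 µM) for 30 min at room temperature. cAMP is measured by LANCE kit. Data are expressed as % of the 10 µM forskolin response.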

[11] = target: T4, Adenosine receptor A2a
[12] = target: T5, Adenosine receptor A3 (Homo sapiens); test: (§3) Agonist activity at human Adenosine A3 receptor transfected in CHO-K1 cells assessed as inhibition of forskolin-stimulated cAMP production after 30 mins by multimode microplate reader analysis; assay type: functional, cell-based
Procedure, shortened: (§4)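 CHO-K1 cells are transiently transfected with receptor (2 µg DNA, FuGene 6) and harvested at 48 h. They are co-incubated with 10 µM forskolin and ligand (10 pM to 1 µM) for 30 min at room temperature. cAMP is measured by LANCE kit. Data are expressed as % of the 10 µM forskolin response.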

[13] = target: T2, Adenosine receptor A2b (Homo sapiens); test: (§5) Agonist activity at human Adenosine A2B receptor expressed in yeast cells coexpressed with chimeric GPA1/Galphas after 16 hrs by beta-galactosidase reporter gene assay; assay type: cell-based
Procedure, shortened: (§6)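 Yeast (Δfar1, FUS1-lacZ) express A2BR from the GAPDH promoter alongside Gpa1p/Gαs chimera. The OD600 is 0.02 and compound is added in 1% v/v DMSO for 16 h at 30°C. β-Galactosidase is read with ONPG at OD430, normalised as (OD430−OD620)/OD620. Three-parameter logistic fit gives EC50 and Emax. Data are from 5-8 independent experiments.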

[14] = target: T6, Adenosine receptor A3 (Homo sapiens, UniProt P0DMS8); test: as §3; assay type: functional, cell-based
T6 sequence (P0DMS8 whole entry): T5 sequence (whole entry)
Procedure, shortened: as §4

[15] = target: T4, Adenosine receptor A2a; test: Agonist activity at human Adenosine A2A receptor expressed in yeast cells coexpressed with chimeric GPA1/Galphas at 100 uM after 16 hrs by beta-galactosidase reporter gene assay; assay type: cell-based
Procedure, shortened: as §1

[16] = target: T2, Adenosine receptor A2b (Homo sapiens)
[17] = target: T4, Adenosine receptor A2a; remark: listed apart in the source
[18] = target: T7, Adenosine receptor A2b (Homo sapiens, UniProt P29275); test: as §5; assay type: cell-based
T7 sequence (P29275 whole entry): T2 sequence (whole entry)
Procedure, shortened: as §6

T4 sequence (P29274 whole entry): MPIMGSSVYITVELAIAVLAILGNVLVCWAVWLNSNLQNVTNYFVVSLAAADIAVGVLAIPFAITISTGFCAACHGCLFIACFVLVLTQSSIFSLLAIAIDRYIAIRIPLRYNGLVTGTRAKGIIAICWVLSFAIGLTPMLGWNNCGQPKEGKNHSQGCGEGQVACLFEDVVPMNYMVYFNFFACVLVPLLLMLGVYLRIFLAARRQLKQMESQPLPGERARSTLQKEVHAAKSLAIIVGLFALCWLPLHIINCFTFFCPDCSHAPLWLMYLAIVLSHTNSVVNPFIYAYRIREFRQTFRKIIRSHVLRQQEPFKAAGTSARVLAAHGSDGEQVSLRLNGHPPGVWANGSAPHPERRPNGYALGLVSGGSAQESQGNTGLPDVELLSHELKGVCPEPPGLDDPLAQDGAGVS

Structure (SMILES)	pKA [1]	pKA [2]	Activity [3]	Activity [4]	log(activity) [5]	EC50 [6]	Emax [7]	pEC50 [8]	IC50 [9]	Activity [10]	pKA [11]	pIC50 [12]	pEC50 [13]	IC50 [14]	Activity [15]	log(activity) [16]	log(activity) [17]	EC50 [8]	EC50 [18]
O[C@@H]1[C@H](O)[C@@H](CSc2ccccc2F)O[C@H]1n1cnc2c(NC34CC5CC(CC(C5)C3)C4)ncnc21	inactive	inactive	inactive	inactive															
CCNC(=O)[C@H]1O[C@@H](n2cnc3c(NC4C5CC6CC(C5)CC4C6)ncnc32)[C@H](O)[C@@H]1O (stereo not given in full)	2.4	inactive			2.4	15800 nM	inactive	inactive	0.398 nM	inactive	inactive	inactive	inactive						
CCNC(=O)[C@H]1O[C@@H](n2cnc3c(N)nc(NCCc4ccc(CCC(=O)O)cc4)nc32)[C@H](O)[C@@H]1O	2.1	3.4					59.1%												
OC[C@H]1O[C@@H](n2cnc3c(N[C@@H]4CCC[C@H]4O)ncnc32)[C@H](O)[C@@H]1O	5.5	inactive			0.7	631 nM	inactive	inactive	4.37 nM	-35.1%	inactive		inactive	27.5 nM					
CCNC(=O)[C@H]1O[C@@H](n2cnc3c(N[C@H]4C[C@H]5CCC[C@@H](C4)N5C)ncnc32)[C@H](O)[C@@H]1O	inactive	inactive		inactive							inactive				inactive				
CCNC(=O)[C@H]1O[C@@H](n2cnc3c(NC45CC6CC(CC(C6)C4)C5)ncnc32)[C@H](O)[C@@H]1O	4.2	inactive			1.2	3980 nM	inactive	inactive	2.88 nM	inactive	inactive	inactive	inactive						
CCNC(=O)[C@H]1O[C@@H](n2cnc3c(N)ncnc32)[C@H](O)[C@@H]1O	4.4	4.2								-44.1%									
Nc1ncnc2c1ncn2[C@@H]1O[C@H](CO)[C@@H](O)[C@H]1O		3.8					70.4%												
OC[C@H]1O[C@@H](n2cnc3c(NC4CCCC4)nc(Cl)nc32)[C@H](O)[C@@H]1O		4.4			0.6		30.6%			-46.6%	4.7					3.5	-0.1		
CN1[C@@H]2CCC[C@H]1C[C@@H](Nc1ncnc3c1ncn3[C@@H]1O[C@H](CO)[C@@H](O)[C@H]1O)C2	inactive	inactive		inactive							inactive				inactive				
CCNC(=O)[C@H]1O[C@@H](n2cnc3c(N[C@@H]4CCC[C@H]4OCc4ccccc4)ncnc32)[C@H](O)[C@@H]1O	4.3	3.5			1.6	1000 nM	32.2%		0.0295 nM	-38%	3.9			269 nM		0.1	0.5	15800 nM	126000 nM
CCNC(=O)[C@H]1O[C@@H](n2cnc3c(N4[C@@H]5CCC[C@H]4C[C@H](N)C5)ncnc32)[C@H](O)[C@@H]1O	inactive	inactive	inactive	inactive							inactive				inactive				
CCNC(=O)[C@H]1O[C@@H](n2cnc3c(N4[C@@H]5CCC[C@H]4C[C@H](N(C)C)C5)ncnc32)[C@H](O)[C@@H]1O	inactive	inactive	inactive	inactive							inactive				inactive				
OC[C@H]1O[C@@H](n2cnc3c(N[C@@H]4CCC[C@H]4OCc4ccccc4)ncnc32)[C@H](O)[C@@H]1O	4.9	inactive					inactive			inactive	inactive								
CN1[C@@H]2CCC[C@H]1C[C@@H](Nc1ncnc3c1ncn3[C@@H]1O[C@H](CSc3ccccc3F)[C@@H](O)[C@H]1O)C2	inactive	inactive	inactive	inactive							inactive				inactive				
CCNC(=O)[C@H]1O[C@@H](n2cnc3c(NC45CC6CC(CC(O)(C6)C4)C5)ncnc32)[C@H](O)[C@@H]1O	3.5	inactive			1	100000 nM	inactive	inactive	37.2 nM	-32.7%	inactive		inactive	79.4 nM					
OC[C@H]1O[C@@H](n2cnc3c(NC45CC6CC(CC(C6)C4)C5)ncnc32)[C@H](O)[C@@H]1O	3	inactive			1.8	15800 nM	inactive	inactive	19.1 nM	inactive	inactive	inactive	inactive						

From ChEMBL document CHEMBL3769381 (J Med Chem, 2016)
